{"source": "paper PMC6064589", "about": "(Diabetes Therapy, 2018)", "key": {"healthy subjects [1]": {"test_system": "healthy subjects", "assay_type": "in vivo, human", "conditions": "single oral 400 mg dose, N = 76", "summary_of_the_method": "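Placebo-arm subjects received single oral 400 mg positive control or matching placebo in nested crossover, before (baseline) and after (week 15) placebo treatment. […] Supine Holter ECGs pre-dose and 1, 2, 3, 6, 12, 18, 24 h. QTcI analysed by ANOVA (treatment, period, subject fixed; pre-dose QTcI covariate). 3 and 6 h confirmatory with 95% CI; other times with 90% CI.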"}, "healthy subjects [2]": {"test_system": "healthy subjects", "assay_type": "in vivo, human", "summary_of_the_method": "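Healthy subjects randomised to once-weekly s.c. test peptide or placebo, escalated every 4 weeks (0.25, 0.5, 1.0, 1.5 mg) over 16 weeks. Supine continuous 12-lead Holter (Mason-Likar) ECGs at steady state of each level: pre-dose and 12, 18, 24, 25, 26, 27, 30, 36, 42, 48 h. QT/RR measured semi-automatically, lead II. QTcI=QT/RR^β (subject-specific β); QTcL, QTcF, QTcB. Placebo-subtracted baseline-adjusted means, two-sided 90% CIs.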"}, "healthy subjects [3]": {"test_system": "healthy subjects", "test": "Other ECG assessments", "assay_type": "in vivo, human", "summary_of_the_method": "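ECGs come from the same Holter recordings: 11 time points, pre-dose to 48 h after last dose at 0.5, 1.0 and 1.5 mg. HR, PR and QRS use the same model. Outlier cut-offs: HR <50 or >100 bpm; PR >220 ms and/or >25% change from baseline; QRS >110 ms and/or >25% change. A cardiologist read one random ECG per time point for T/U wave abnormalities.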"}, "[4]": {"test": "Pharmacokinetics of semaglutide at steady state of each dose level", "assay_type": "in vivo, human", "conditions": "doses 0.25-1.5 mg at steady state"}, "healthy subjects [5]": {"test_system": "healthy subjects", "test": "Safety and tolerability", "assay_type": "in vivo, human", "summary_of_the_method": "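Healthy subjects received s.c. test peptide or placebo once weekly for 16 weeks, escalating 0.25→0.5→1.0→1.5 mg every 4 weeks, with 5–7-week follow-up. Some injections were given on-site, the rest self-administered. Recorded: adverse events, hypoglycaemic events, anti-drug antibodies at follow-up, haematology, biochemistry, urinalysis, calcitonin, vital signs, ECG, physical examination, body weight and fasting plasma glucose changes from baseline.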"}, "[6]": {"conditions": "phase 3 trials; cited from earlier work"}, "[7]": {"test_system": "dipeptidyl peptidase-4 (DPP-4)", "conditions": "due to substitution at position 8; cited from earlier work"}, "healthy subjects [8]": {"test_system": "healthy subjects", "conditions": "cited from earlier work"}, "[9]": {"conditions": "1.5 mg at steady state, 0-48 h after dosing"}, "[10]": {"conditions": "s.c. once weekly, escalated 0.25 to 1.5 mg over 16 weeks, N = 83"}}, "note": "Read-outs that look alike come from different tables or passages of the source.", "data": [{"compound": "COc1c(N2C[C@@H]3CCCN[C@@H]3C2)c(F)cc2c(=O)c(C(=O)O)cn(C3CC3)c12", "note": "[moxifloxacin]", "values": [{"measurement": "Estimated treatment difference moxifloxacin vs. placebo, QTcI", "setting": "healthy subjects [1]; 1 h after dosing", "value": 10.0, "unit": "ms"}, {"measurement": "Estimated treatment difference moxifloxacin vs. placebo, QTcI", "setting": "healthy subjects [1]; 2 h after dosing", "value": 12.3, "unit": "ms"}, {"measurement": "Estimated treatment difference moxifloxacin vs. placebo, QTcI", "setting": "healthy subjects [1]; 3 h after dosing (confirmatory endpoint)", "value": 12.3, "unit": "ms"}, {"measurement": "Estimated treatment difference moxifloxacin vs. placebo, QTcI", "setting": "healthy subjects [1]; 6 h after dosing (confirmatory endpoint)", "value": 8.9, "unit": "ms"}]}, {"compound": "CC[C@H](C)[C@H](NC(=O)[C@H](Cc1ccccc1)NC(=O)[C@H](CCC(=O)O)NC(=O)[C@H](CCCCNC(=O)COCCOCCNC(=O)COCCOCCNC(=O)CC[C@H](NC(=O)CCCCCCCCCCCCCCCCC(=O)O)C(=O)O)NC(=O)[C@H](C)NC(=O)[C@H](C)NC(=O)[C@H](CCC(N)=O)NC(=O)CNC(=O)[C@H](CCC(=O)O)NC(=O)[C@H](CC(C)C)NC(=O)[C@H](Cc1ccc(O)cc1)NC(=O)[C@H](CO)NC(=O)[C@H](CO)NC(=O)[C@@H](NC(=O)[C@H](CC(=O)O)NC(=O)[C@H](CO)NC(=O)[C@@H](NC(=O)[C@H](Cc1ccccc1)NC(=O)[C@@H](NC(=O)CNC(=O)[C@H](CCC(=O)O)NC(=O)C(C)(C)NC(=O)[C@@H](N)Cc1cnc[nH]1)[C@@H](C)O)[C@@H](C)O)C(C)C)C(=O)N[C@@H](C)C(=O)N[C@@H](Cc1c[nH]c2ccccc12)C(=O)N[C@@H](CC(C)C)C(=O)N[C@H](C(=O)N[C@@H](CCCNC(=N)N)C(=O)NCC(=O)N[C@@H](CCCNC(=N)N)C(=O)NCC(=O)O)C(C)C", "note": "[semaglutide]", "values": [{"measurement": "Upper limits of all 11 two-sided 90% CIs for the mean ΔΔQTcI", "setting": "healthy subjects [2]; 0.5 mg at steady state, 0-48 h after dosing", "value": "< 10", "unit": "ms"}, {"measurement": "Upper limits of all 11 two-sided 90% CIs for the mean ΔΔQTcI", "setting": "healthy subjects [2]; 1.0 mg at steady state, 0-48 h after dosing", "value": "< 10", "unit": "ms"}, {"measurement": "Maximum upper limit of the two-sided 90% CI for the time-matched ΔΔQTcI", "setting": "healthy subjects [2]; [9]", "value": 0.3, "unit": "ms"}, {"measurement": "Upper limits of the 11 two-sided 90% CIs of ΔΔQTcI", "setting": "healthy subjects [2]; [9]", "value": "< 10", "unit": "ms"}, {"measurement": "Prolongation of the uncorrected QT interval, QTcL or QTcF", "setting": "healthy subjects [2]; doses of 0.5, 1.0 and 1.5 mg at steady state", "value": "No prolongation was observed"}, {"measurement": "QTcB, upper limits of the 90% CIs", "setting": "healthy subjects [2]; for at least one time point at all dose levels", "value": "> 10", "unit": "ms"}, {"measurement": "Increased PR interval of > 25% above baseline", "setting": "healthy subjects [3]; 0.5 mg group", "value": "none"}, {"measurement": "Increased PR interval of > 25% above baseline", "setting": "healthy subjects [3]; 1.0 and 1.5 mg treatment groups", "value": "five"}, {"measurement": "Second-degree or higher-grade atrioventricular block", "setting": "healthy subjects [3]; all ECGs evaluated by the cardiologist", "value": "no observations of a second-degree atrioventricular block or higher-grade atrioventricular blocks"}, {"measurement": "Changes in QRS complex duration of > 25% above baseline", "setting": "healthy subjects [3]; any of the treatment arms", "value": "No changes"}, {"measurement": "Subjects with T wave abnormalities", "setting": "healthy subjects [3]; doses 0.5 or 1.0 mg, female subjects, all of no clinical relevance", "value": "three"}, {"measurement": "U wave abnormalities", "setting": "healthy subjects [3]; either group", "value": "no U wave abnormalities were observed"}, {"measurement": "Increase in AUC0−48h and Cmax with increasing dose", "setting": "[4]", "value": "consistent with dose proportionality"}, {"measurement": "Diastolic BP change from baseline to last dose", "setting": "healthy subjects [5]; 16-week treatment, mean ± SD", "value": "5 ± 8", "unit": "mmHg"}, {"measurement": "HR change from baseline to last dose (vital signs)", "setting": "healthy subjects [5]; 16-week treatment, mean ± SD", "value": "10 ± 9", "unit": "bpm"}, {"measurement": "Development of anti-semaglutide antibodies", "setting": "healthy subjects [5]; at follow-up", "value": "no subjects developed anti-semaglutide antibodies"}, {"measurement": "Severe hypoglycemic episodes", "setting": "healthy subjects [5]; in vivo", "value": "No severe hypoglycemic episodes were reported"}, {"measurement": "Events leading to withdrawal, percentage of subjects", "setting": "healthy subjects [5]; [10]", "value": 2.4, "unit": "%"}, {"measurement": "Gastrointestinal disorders (predominantly nausea, vomiting and diarrhea), subjects", "setting": "healthy subjects [5]; [10]", "value": 56.6, "unit": "%"}, {"measurement": "Metabolism and nutrition disorders (predominantly decreased appetite), subjects", "setting": "healthy subjects [5]; [10]", "value": 51.8, "unit": "%"}, {"measurement": "Mean increases in HR with semaglutide versus placebo", "setting": "[6]", "value": "up to 3 bpm"}, {"measurement": "Susceptibility to degradation by dipeptidyl peptidase-4 (DPP-4)", "setting": "[7]", "value": "less susceptible to degradation"}]}, {"compound": "albiglutide", "values": [{"measurement": "PR interval prolongation", "setting": "healthy subjects [8]", "value": "A PR interval prolongation has also been observed"}, {"measurement": "Prolongation of the QTcI interval or QTc by other correction methods", "setting": "healthy subjects [8]; healthy subjects", "value": "neither albiglutide administered once weekly nor liraglutide administered once daily have been observed to prolong the QTcI interval"}]}, {"compound": "dulaglutide", "values": [{"measurement": "QTc prolongation", "setting": "healthy subjects [8]; administered once weekly", "value": "not associated with QTc prolongation"}, {"measurement": "PR interval prolongation", "setting": "healthy subjects [8]", "value": "A PR interval prolongation has also been observed"}]}, {"compound": "exenatide", "values": [{"measurement": "Correlation between exposure and QTc interval", "setting": "healthy subjects [8]; single dose", "value": "positive correlation"}, {"measurement": "Prolongation of QTcP or QTcI", "setting": "healthy subjects [8]; supratherapeutic concentrations, intravenous, healthy subjects", "value": "no prolongation"}]}, {"compound": "liraglutide", "values": [{"measurement": "PR interval prolongation", "setting": "healthy subjects [8]", "value": "A PR interval prolongation has also been observed"}, {"measurement": "Prolongation of the QTcI interval or QTc by other correction methods", "setting": "healthy subjects [8]; healthy subjects", "value": "neither albiglutide administered once weekly nor liraglutide administered once daily have been observed to prolong the QTcI interval"}]}]}
